{"data": "Measurements collected from several papers", "DPP4": "Dipeptidyl peptidase 4 (DPP4, Homo sapiens, UniProt P27487)", "CDK1": "Cyclin-dependent kinase 1 (CDK1, Homo sapiens, UniProt P06493)", "note": "Compare with care: the assays were run in different laboratories."}
{"Compound": "Cn1c(=O)cc(N2CCC(N)CC2)n(Cc2nc3ccc(Br)cc3c(=O)n2-c2ccc(F)cc2)c1=O", "target": "DPP4", "test": "enzyme activity, inhibitor", "setting": "20 µM", "endpoint": "inhibition", "value": "27.3%"}
{"Compound": "Cc1cc([C@@H](C)Nc2ccccc2C(=O)O)c2nc(N3CCC(F)(F)CC3)c(C#N)c(=O)n2c1", "target": "Mitogen-activated protein kinase 3 (MAPK3, Homo sapiens, UniProt P27361)", "test": "binding, competition with immobilised ligand", "setting": "1 µM", "endpoint": "remaining binding", "value": "100%"}
{"Compound": "COc1cc(-c2cncc3c2CN(C)Cc2cc(N4CCNCC4)ccc2-3)cc(OC)c1OC", "target": "Ephrin type-A receptor 2 (EPHA2, Homo sapiens, UniProt P29317)", "test": "enzyme activity, inhibitor", "setting": "1 µM", "endpoint": "remaining activity", "value": "103%"}
{"Compound": "CC(=O)c1c(C)c2cnc(Nc3ccc(N4CCNCC4)cn3)nc2n(C2CCCC2)c1=O", "target": "Cyclin-dependent kinase 9 (CDK9, Homo sapiens, UniProt P50750)", "test": "enzyme activity, inhibitor, ADP detection", "setting": "1 µM", "endpoint": "activity vs control", "value": "106%"}
{"Compound": "Cn1c(=O)cc(N2CCC(N)CC2)n(Cc2nc3ccccc3c(=O)n2-c2ccc(F)cc2)c1=O", "target": "DPP4", "test": "enzyme activity, inhibitor", "setting": "20 µM", "endpoint": "inhibition", "value": "19.9%"}
{"Compound": "CCO[C@@H](Cc1ccc(OCCc2ccc(OS(C)(=O)=O)cc2)cc1)C(=O)O", "target": "CDK1", "test": "enzyme activity, inhibitor, ADP detection", "setting": "100 µM", "endpoint": "inhibition", "value": "96.9%"}
{"Compound": "CN(C)c1ncnc2c1ncn2[C@@H]1O[C@H](CCl)[C@@H](NC(=O)[C@@H](CSC(c2ccccc2)c2ccccc2)NC(=O)OC(C)(C)C)[C@H]1O", "target": "Aminopeptidase N (ANPEP, Homo sapiens, UniProt P15144)", "test": "enzyme activity, inhibitor, fluorescence", "setting": "10 µM", "endpoint": "inhibition", "value": "0%"}
{"Compound": "C=CC(=O)N1CCC(COCC(=O)N2CCN(c3nc(-c4cnc(N)nc4C(F)F)nc(N4CCOC[C@@H]4C)n3)CC2)CC1", "target": "Calcium/calmodulin-dependent protein kinase kinase 2 (CAMKK2, Homo sapiens, UniProt Q96RR4)", "test": "binding, competition with immobilised ligand", "setting": "1 µM", "endpoint": "remaining binding", "value": "99%"}
{"Compound": "O=C1NC(=NCc2cccs2)S/C1=C\\c1ccc2ncccc2c1", "target": "CDK1", "test": "enzyme activity, inhibitor, ADP detection", "setting": "10 µM", "endpoint": "inhibition", "value": "100%"}
{"Compound": "Cn1c(=O)cc(N2CCC(N)CC2)n(Cc2nc3ccccc3c(=O)n2-c2ccc(F)c(Cl)c2)c1=O", "target": "DPP4", "test": "enzyme activity, inhibitor", "setting": "20 µM", "endpoint": "inhibition", "value": "32.5%"}
{"Compound": "Cc1cc2cc(Oc3ccnc(Nc4cccc(CS(=O)(=O)NCCN(C)C)c4)n3)ccc2[nH]1", "target": "CDK1", "test": "enzyme activity, inhibitor, ADP detection", "setting": "10 µM", "endpoint": "inhibition", "value": "51.5%"}
{"Compound": "CNc1ncc2c(/C=C/C(=O)N3CCC(OC)CC3)nn(Cc3cccc(C(F)(F)F)c3)c2n1", "target": "Cyclin-dependent kinase 1, with cyclin A2 (CDK1, Homo sapiens, UniProt P06493)", "test": "enzyme activity, inhibitor, radiometric", "setting": "1 µM", "endpoint": "remaining activity", "value": "86%"}
{"Compound": "O=C(Cn1cc(C=CC(=O)c2ccc(F)cc2)nn1)Nc1nc(-c2ccccc2)cs1", "target": "Stromelysin-2 (Homo sapiens, UniProt P09238)", "test": "enzyme activity, inhibitor", "setting": "0.5 µM", "endpoint": "inhibition", "value": "82.4%"}
